{"source": "paper PMC10450003", "about": "(Clinical Pharmacokinetics, 2023)", "key": {"[1]": {"test": "Mass balance: recovery of radioactive dose in urine, feces and dialysate", "assay_type": "in vivo, human", "conditions": "subjects on hemodialysis; sum of all dialysis treatments (3 times per week, 4 h); total radioactivity (LSC); mean, n = 6"}, "[2]": {"conditions": "cited from earlier work"}, "[3]": {"tested_on": "CYP1A2, CYP2C19, CYP2C8, CYP2C9, CYP2D6, or CYP3A", "conditions": "human hepatic microsomes or in vitro hepatocytes; cited from earlier work"}, "[4]": {"assay_type": "in vivo, human", "conditions": "for total radioactivity in whole blood lower than that in plasma: based on mean Cmax and AUCinf; for time to maximum concentration (post-dose): single IV bolus", "method_in_brief": "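Six healthy and six HD adult males received one 1 mL IV bolus of [14C]-labelled test compound in 0.9% NaCl: 100 μCi, about 200 μg, 1.7–3.0 μg/kg. HD subjects were dosed via the dialysis port after the last weekly dialysis. Plasma aliquots were counted by LSC; whole blood was combusted in an oxidizer before LSC. Results were converted to ng-eq. Noncompartmental analysis used actual sample times and dose: Cmax, tmax, AUClast, AUCinf, t1/2, CL, Vz.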"}, "[5]": {"test": "Safety: adverse events in the phase 1 study", "assay_type": "in vivo, human"}, "[6]": {"test": "Metabolite profiling in pooled fecal homogenate", "assay_type": "in vivo, human", "conditions": "subjects on hemodialysis"}, "[7]": {"tested_on": "other receptors, ion channels, or transporters", "conditions": "other than kappa-opioid receptor; cited from earlier work"}}, "note": "Like-named read-outs stand apart in the source and are kept apart here.", "data": [{"smiles": "CC(C)C[C@@H](NC(=O)[C@@H](Cc1ccccc1)NC(=O)[C@H](N)Cc1ccccc1)C(=O)N[C@H](CCCCN)C(=O)N1CCC(N)(C(=O)O)CC1", "note": "[Difelikefalin, 4-amino-1-[(2R)-6-amino-2-[[(2R)-2-[[(2R)-2-[[(2R)-2-amino-3-phenylpropanoyl]amino]-3-phenylpropanoyl]amino]-4-methylpentanoyl]amino]hexanoyl]piperidine-4-carboxylic acid]", "values": [{"measurement": "Percent of dose recovered in dialysate", "setting": "[1]", "result": 19.5, "unit": "%"}, {"measurement": "abuse potential, physical dependence, respiratory depression", "setting": "[2]", "result": "no abuse potential, no physical dependence, and no respiratory depression effects"}, {"measurement": "metabolism by cytochrome P450 (CYP) enzymes", "setting": "[3]", "result": "not metabolized"}, {"measurement": "total radioactivity in whole blood lower than that in plasma", "setting": "[4]; healthy subjects", "result": "~45", "unit": "%"}, {"measurement": "time to maximum concentration (post-dose)", "setting": "[4]; healthy subjects, plasma total radioactivity", "result": 5, "unit": "min"}, {"measurement": "mean AUC, subjects on HD versus healthy subjects", "setting": "[4]; plasma total radioactivity, ratio of mean AUC, HD higher", "result": "approximately 11 fold"}, {"measurement": "total radioactivity in whole blood lower than that in plasma", "setting": "[4]; subjects on hemodialysis", "result": "approximately 38%"}, {"measurement": "time to maximum concentration (post-dose)", "setting": "[4]; subjects on hemodialysis, plasma total radioactivity", "result": 5, "unit": "min"}, {"measurement": "TEAEs considered by the investigator unrelated to study treatment", "setting": "[5]; all 12 participants", "result": "17 of 24"}, {"measurement": "subjects reporting treatment-emergent AEs (TEAEs)", "setting": "[5]; healthy subjects, of n = 6", "result": "three of the six"}, {"measurement": "share of total radioactivity excreted in feces recovered as unchanged difelikefalin", "setting": "[6]", "result": 84.8, "unit": "%"}, {"measurement": "activity at other receptors, ion channels, or transporters", "setting": "[7]", "result": "no activity at other receptors, ion channels, or transporters"}]}]}
